# Tests used:
# [1] = Cmax in mouse at 2 mg/kg, ip administered as discrete dose; type: ADME, organism-based; parameters: dose 2 mg/kg, route ip; conditions: in vivo
# Procedure, shortened: (§1)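 Discrete (single-compound) mouse PK, dosed IP at 2 mg/kg in 10% DMSO/10% cremophor EL/30% PEG400/50% water. Plasma and brain concentrations measured; brain:plasma ratio reported.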
# [2] = molecular target: Translocator protein (Homo sapiens, UniProt P30536); assay: Binding affinity to peripheral benzodiazepine receptor (unknown origin)
# Translocator protein, sequence (P30536 whole entry): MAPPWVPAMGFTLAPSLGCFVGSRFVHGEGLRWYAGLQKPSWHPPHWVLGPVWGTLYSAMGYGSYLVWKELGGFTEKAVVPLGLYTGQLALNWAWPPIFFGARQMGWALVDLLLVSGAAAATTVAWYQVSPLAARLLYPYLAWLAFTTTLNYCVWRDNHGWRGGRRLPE
# [3] = Volume of distribution at steady state in Sprague-Dawley rat at 0.25 mg/kg, iv bolus injection administered as cassette dose; type: ADME, organism-based; conditions: in vivo, read-out: Vdss
# Procedure, shortened: (§2)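 Male Sprague–Dawley rats, 5-in-1 cassette, 0.25 mg/kg IV of each test article in DMSO:PEG400:EtOH:Saline (5:48:10:37). Plasma sampled at 0.0833, 0.25, 0.5, 1, 3, 4, 8 and 24 h, plus Day 2 at 0.25 h post dose.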
# [4] = Drug concentration in Sprague-Dawley rat brain at 0.25 mg/kg measured up to 48.25 hrs; type: ADME, organism-based; conditions: read-out: Ct
# Procedure, shortened: (§3)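 Brain sampled on Day 2 at 0.25 h, with matching plasma, after a 0.25 mg/kg IV cassette dose (5-in-1) in male Sprague–Dawley rats. Vehicle was DMSO:PEG400:EtOH:Saline (5:48:10:37). Kp is total brain/plasma concentration ratio.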
# [5] = Half life in Sprague-Dawley rat at 0.25 mg/kg, iv bolus injection administered as cassette dose; type: ADME, organism-based; conditions: in vivo; procedure, shortened: as §2
# [6] = Ratio of drug concentration in brain to plasma in Sprague-Dawley rat at 0.25 mg/kg measured after 15 mins; type: ADME, organism-based; conditions: brain and plasma; procedure, shortened: as §3
# [7] = Microsomal stability in mouse liver microsomes assessed as intrinsic clearance; type: ADME, Microsome; conditions: read-out: CLH
# Procedure, shortened: (§4)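 Intrinsic clearance measured in human and mouse liver microsomes. Hepatic clearance predicted from it with the well-stirred organ CL model, binding terms excluded.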
# [8] = Drug concentration in Sprague-Dawley rat plasma at 0.25 mg/kg measured up to 48.25 hrs; type: ADME, organism-based; procedure, shortened: as §3
# [9] = molecular target: T1, Mas-related G-protein coupled receptor member X1 (Homo sapiens, UniProt Q96LB2); assay: Positive allosteric modulator activity at human MRGPRX1 expressed in HEK293 cells assessed as maximal efficacy at 5 uM in presence of BAM8-22 by Fluo4-dye based FLIPR assay relative to control; type: cell-based; conditions: filed as positive allosteric modulator
# T1 sequence (Q96LB2 whole entry): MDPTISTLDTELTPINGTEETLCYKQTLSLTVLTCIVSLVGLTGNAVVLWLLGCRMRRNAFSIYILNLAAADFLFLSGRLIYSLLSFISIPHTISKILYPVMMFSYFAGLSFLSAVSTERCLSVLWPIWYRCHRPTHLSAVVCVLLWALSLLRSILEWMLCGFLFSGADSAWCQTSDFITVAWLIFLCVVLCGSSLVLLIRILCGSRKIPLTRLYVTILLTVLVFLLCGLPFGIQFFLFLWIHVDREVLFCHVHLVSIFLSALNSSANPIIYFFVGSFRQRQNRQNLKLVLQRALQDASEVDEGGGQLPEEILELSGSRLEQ
# [10] = molecular target: D(1B) dopamine receptor (Homo sapiens, UniProt P21918); assay: Binding affinity to D5 receptor (unknown origin)
# D(1B) dopamine receptor, sequence (P21918 whole entry): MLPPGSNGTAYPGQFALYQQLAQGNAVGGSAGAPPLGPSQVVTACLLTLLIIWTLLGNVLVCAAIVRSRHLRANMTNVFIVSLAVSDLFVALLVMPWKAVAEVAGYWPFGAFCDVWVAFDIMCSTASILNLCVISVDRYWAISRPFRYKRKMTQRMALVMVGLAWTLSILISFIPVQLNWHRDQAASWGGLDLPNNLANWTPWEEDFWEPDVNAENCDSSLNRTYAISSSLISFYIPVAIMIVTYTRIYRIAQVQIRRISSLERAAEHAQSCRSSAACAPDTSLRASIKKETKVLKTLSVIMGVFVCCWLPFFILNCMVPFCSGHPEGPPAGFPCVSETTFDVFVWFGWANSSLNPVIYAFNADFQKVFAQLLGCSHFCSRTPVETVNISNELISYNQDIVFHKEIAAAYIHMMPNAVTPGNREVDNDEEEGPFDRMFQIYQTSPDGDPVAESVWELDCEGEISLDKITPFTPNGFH
# [11] = Half life in mouse at 2 mg/kg, ip administered as discrete dose; type: ADME, organism-based; conditions: in vivo; procedure, shortened: as §1
# [12] = Plasma protein binding in human assessed as unbound fraction; type: ADME, cell-free; conditions: read-out: PPB
# Procedure, shortened: (§5)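 Equilibrium dialysis in human and mouse plasma; results expressed as […] fraction unbound.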
# [13] = Microsomal stability in human liver microsomes assessed as intrinsic clearance; type: ADME, Microsome; conditions: read-out: CLH; procedure, shortened: as §4
# [14] = AUC in mouse at 2 mg/kg, ip administered as discrete dose; type: ADME, organism-based; parameters: dose 2 mg/kg, route ip; conditions: in vivo; procedure, shortened: as §1
# [15] = molecular target: Histamine H1 receptor (Homo sapiens, UniProt P35367); assay: Binding affinity to H1 receptor (unknown origin)
# Histamine H1 receptor, sequence (P35367 whole entry): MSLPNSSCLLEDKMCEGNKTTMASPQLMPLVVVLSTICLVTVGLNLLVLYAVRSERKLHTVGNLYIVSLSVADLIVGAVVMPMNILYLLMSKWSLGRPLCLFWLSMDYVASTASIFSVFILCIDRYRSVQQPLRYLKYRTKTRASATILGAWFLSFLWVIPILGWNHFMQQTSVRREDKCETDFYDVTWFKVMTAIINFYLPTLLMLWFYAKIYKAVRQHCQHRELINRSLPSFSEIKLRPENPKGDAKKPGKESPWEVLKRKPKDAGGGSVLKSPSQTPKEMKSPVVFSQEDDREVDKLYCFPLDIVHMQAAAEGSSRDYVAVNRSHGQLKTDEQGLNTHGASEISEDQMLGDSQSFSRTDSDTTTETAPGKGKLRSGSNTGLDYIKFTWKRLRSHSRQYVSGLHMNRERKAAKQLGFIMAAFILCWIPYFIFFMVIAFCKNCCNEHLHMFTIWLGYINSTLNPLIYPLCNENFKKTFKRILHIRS
# [16] = molecular target: T1, Mas-related G-protein coupled receptor member X1; assay: Positive allosteric modulator activity at human MRGPRX1 expressed in HEK293 cells in presence of BAM8-22 by Fluo4-dye based FLIPR assay; type: cell-based
# Procedure, shortened: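 HEK293 cells expressing MrgX1. Compounds tested in the presence of 10 nM BAM8-22. Emax normalized to control compound ML382; mean ± SEM of n = 2 experiments.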
# [17] = Tmax in mouse at 2 mg/kg, ip administered as discrete dose; type: ADME, organism-based; conditions: in vivo; procedure, shortened: as §1
# [18] = Ratio of drug concentration in brain to plasma in mouse at 2 mg/kg, ip administered as discrete dose; type: ADME, organism-based; conditions: brain and plasma, read-out: BPR; procedure, shortened: as §1
# [19] = AUC in Sprague-Dawley rat at 0.25 mg/kg, iv bolus injection administered as cassette dose; type: ADME, organism-based; parameters: dose 0.25 mg/kg, route iv; conditions: in vivo; procedure, shortened: as §2
# [20] = Plasma protein binding in mouse assessed as unbound fraction; type: ADME, cell-free; conditions: read-out: PPB; procedure, shortened: as §5
# [21] = Clearance in Sprague-Dawley rat at 0.25 mg/kg, iv bolus injection administered as cassette dose; type: ADME, organism-based; conditions: in vivo; procedure, shortened: as §2
Compound,Vd [3],concentration at 48.25 h [4],half-life [5],Kp at 0.25 h [6],CLint scaled [7],concentration at 48.25 h [8],Emax [9],fraction unbound [12],CLint scaled [13],Ki [15],EC50 [16],AUC [19],fraction unbound [20],clearance [21],further results
CCOc1ccc(F)cc1NC(=O)c1ccccc1NS(=O)(=O)C1CC1,0.52 L/kg,23.6 ng/g,28.8 min,0.29,1660 mL/min/kg,79.6 ng/mL,82.2%,0.004,79.1 mL/min/kg,> 4000 nM,14 nM,119 ng·h/mL,0.022,36.7 mL/min/kg,Cmax [1]: 259 ng/mL; Ki [2]: 271 nM; Ki [10]: > 4000 nM; half-life [11]: 10.8 min; AUC [14]: 69 ng·h/mL; Tmax [17]: 10.2 min; Kp [18]: 0.32
CCOc1ccc(F)cc1NC(=O)c1cc(C)ccc1NS(=O)(=O)C1CC1,1.2 L/kg,35.1 ng/g,25.2 min,0.57,1100 mL/min/kg,61.5 ng/mL,106%,0.003,114 mL/min/kg,1090 nM,69 nM,66.2 ng·h/mL,0.012,63.1 mL/min/kg,

# — ChEMBL document CHEMBL5154918, “Synthesis and Biological Characterization of a Series of 2-Sulfonamidebenzamides as Allosteric Modulators of MrgX1” (ACS Med Chem Lett, 2022)
